Measured values from PMC4532346 (Drug Design, Development and Therapy, 2015).
pIC50: −log10 of the molar value. Where two headings read alike, the source gives them in different places.

Legend:
CYP1A2 = molecular target: T1, CYP1A2 (Homo sapiens, UniProt P05177); experiment: cytochrome P450 inhibition, CYP1A2; format: in vitro ADME
T1 sequence (P05177 1-516): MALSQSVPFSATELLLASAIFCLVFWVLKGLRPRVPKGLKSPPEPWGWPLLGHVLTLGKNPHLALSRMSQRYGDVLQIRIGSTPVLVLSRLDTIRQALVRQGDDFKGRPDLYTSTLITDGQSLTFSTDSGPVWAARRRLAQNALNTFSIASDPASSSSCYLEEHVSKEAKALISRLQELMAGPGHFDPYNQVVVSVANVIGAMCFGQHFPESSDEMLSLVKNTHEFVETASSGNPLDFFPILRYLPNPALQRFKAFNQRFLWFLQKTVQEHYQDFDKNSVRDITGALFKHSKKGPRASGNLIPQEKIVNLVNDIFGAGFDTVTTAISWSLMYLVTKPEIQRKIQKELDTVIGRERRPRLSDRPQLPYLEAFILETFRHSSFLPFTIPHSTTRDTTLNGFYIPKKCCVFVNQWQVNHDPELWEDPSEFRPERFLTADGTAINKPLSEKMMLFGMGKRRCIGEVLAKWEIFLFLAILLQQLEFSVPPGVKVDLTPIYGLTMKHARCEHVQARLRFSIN

CYP2C9 = CYP2C9 (Homo sapiens, UniProt P11712); experiment: cytochrome P450 inhibition, CYP2C9; format: in vitro ADME
CYP2C19 = CYP2C19 (Homo sapiens, UniProt P33261); experiment: cytochrome P450 inhibition, CYP2C19; format: in vitro ADME
CYP2D6 = CYP2D6 (Homo sapiens, UniProt P10635); experiment: cytochrome P450 inhibition, CYP2D6; format: in vitro ADME
CYP3A4 = CYP3A4 (Homo sapiens, UniProt P08684); experiment: cytochrome P450 inhibition, CYP3A4; format: in vitro ADME
Caco-2 permeability = format: in vitro ADME, human; conditions: human
Method in brief: (§1)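 Caco-2 cells grown in DMEM with 10% FBS, penicillin and streptomycin, seeded at 1×10^5 cells/cm2 on Transwell inserts and cultured 22 days at 37°C, 5% CO2. Preincubated 30 min in HBSS–HEPES. Only inserts with lucifer yellow ≤1% used, rechecked after the run. Test compound at 2 and 20 μM (1% DMSO final) added to donor, triplicate, A–B and B–A. Papp and efflux ratio calculated.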

Caco-2 cell monolayer = experiment: Caco-2 permeability; format: in vitro ADME, human; conditions: Papp(B-A)/Papp(A-B)
Method in brief: as §1

Chain of CYP3A4 (P08684 whole entry): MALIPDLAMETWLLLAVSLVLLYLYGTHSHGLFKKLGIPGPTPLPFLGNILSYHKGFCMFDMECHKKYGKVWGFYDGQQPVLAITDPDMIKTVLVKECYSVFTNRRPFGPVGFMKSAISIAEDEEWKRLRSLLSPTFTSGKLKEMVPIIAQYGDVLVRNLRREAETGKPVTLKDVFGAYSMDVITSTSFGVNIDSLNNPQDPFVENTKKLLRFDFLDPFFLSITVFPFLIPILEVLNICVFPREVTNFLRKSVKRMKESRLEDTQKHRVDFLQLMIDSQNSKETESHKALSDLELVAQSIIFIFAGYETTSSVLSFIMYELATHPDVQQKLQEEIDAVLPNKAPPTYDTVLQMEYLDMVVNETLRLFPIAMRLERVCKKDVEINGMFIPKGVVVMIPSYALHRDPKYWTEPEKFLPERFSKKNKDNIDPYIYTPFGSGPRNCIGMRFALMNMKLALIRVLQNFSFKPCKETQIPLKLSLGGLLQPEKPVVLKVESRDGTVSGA
Chain of CYP2C9 (P11712 whole entry): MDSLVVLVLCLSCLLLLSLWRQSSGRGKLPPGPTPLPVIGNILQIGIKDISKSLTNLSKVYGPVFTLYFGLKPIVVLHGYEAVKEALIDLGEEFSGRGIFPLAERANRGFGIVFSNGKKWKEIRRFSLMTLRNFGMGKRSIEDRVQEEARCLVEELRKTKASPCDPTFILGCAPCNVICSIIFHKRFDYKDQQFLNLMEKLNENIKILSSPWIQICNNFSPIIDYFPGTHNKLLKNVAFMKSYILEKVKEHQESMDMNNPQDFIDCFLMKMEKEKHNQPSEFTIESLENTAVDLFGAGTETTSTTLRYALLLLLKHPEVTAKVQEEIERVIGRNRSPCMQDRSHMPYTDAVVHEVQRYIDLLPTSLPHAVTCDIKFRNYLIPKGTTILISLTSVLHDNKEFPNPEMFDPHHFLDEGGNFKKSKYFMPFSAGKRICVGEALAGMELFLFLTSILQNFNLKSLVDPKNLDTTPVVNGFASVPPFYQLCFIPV
Chain of CYP2C19 (P33261 whole entry): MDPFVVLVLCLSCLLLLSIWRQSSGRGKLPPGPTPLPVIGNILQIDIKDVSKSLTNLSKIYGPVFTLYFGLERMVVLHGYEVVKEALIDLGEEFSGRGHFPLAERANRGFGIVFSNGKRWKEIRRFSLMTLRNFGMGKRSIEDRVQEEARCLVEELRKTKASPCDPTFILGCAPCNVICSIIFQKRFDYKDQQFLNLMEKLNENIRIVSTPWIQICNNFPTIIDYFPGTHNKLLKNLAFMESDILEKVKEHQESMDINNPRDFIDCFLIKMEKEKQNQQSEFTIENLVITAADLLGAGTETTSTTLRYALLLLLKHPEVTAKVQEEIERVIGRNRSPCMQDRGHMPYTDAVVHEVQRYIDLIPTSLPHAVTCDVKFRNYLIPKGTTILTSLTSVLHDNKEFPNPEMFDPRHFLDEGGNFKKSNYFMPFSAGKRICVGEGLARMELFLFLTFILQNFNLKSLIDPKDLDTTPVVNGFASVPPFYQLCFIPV
Chain of CYP2D6 (P10635 whole entry): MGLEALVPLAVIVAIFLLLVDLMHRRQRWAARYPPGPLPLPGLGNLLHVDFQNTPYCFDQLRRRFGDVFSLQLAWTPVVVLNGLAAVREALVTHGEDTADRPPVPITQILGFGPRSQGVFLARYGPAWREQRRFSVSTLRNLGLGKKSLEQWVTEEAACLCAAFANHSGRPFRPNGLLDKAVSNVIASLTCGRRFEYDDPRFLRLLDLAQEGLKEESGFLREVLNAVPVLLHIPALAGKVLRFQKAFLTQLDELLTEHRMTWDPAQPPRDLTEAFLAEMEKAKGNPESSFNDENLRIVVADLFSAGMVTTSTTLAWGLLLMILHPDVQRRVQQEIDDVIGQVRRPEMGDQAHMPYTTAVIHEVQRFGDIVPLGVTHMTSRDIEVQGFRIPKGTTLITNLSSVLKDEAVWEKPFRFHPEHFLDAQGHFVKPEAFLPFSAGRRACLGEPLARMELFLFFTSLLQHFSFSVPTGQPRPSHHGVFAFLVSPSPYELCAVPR

## COC(=O)c1ccc2c(c1)NC(=O)/C2=C(\Nc1ccc(N(C)C(=O)CN2CCN(C)CC2)cc1)c1ccccc1 [Nintedanib, nintedanib]
CYP1A2
  pIC50: 4.76
CYP2C9
  pIC50: 4.48
CYP2C9; P450 inhibition IC50, 2C9, probe substrate diclofenac
  pIC50: ≤ 4.48
CYP2C19
  pIC50: 4.29
CYP2C19; P450 inhibition IC50, 2C19, probe substrate S-mephenytoin
  pIC50: ≤ 4.48
CYP2D6
  pIC50: 4.40
CYP2D6; P450 inhibition IC50, 2D6, probe substrate dextromethorphan
  pIC50: ≤ 4.48
CYP3A4
  pIC50: 5.64
CYP3A4; P450 inhibition IC50, 3A4 (Mid), probe substrate midazolam
  pIC50: < 4.10
CYP3A4; probe substrate midazolam
  P450 inhibition IC50, 3A4 (Mid): did not show inhibition
Caco-2 permeability; Caco-2
  Papp A→B at 120 min, 2 μM: 0.05 ×10⁻⁶ cm/s
  Papp A→B at 120 min, 20 μM: 0.29 ×10⁻⁶ cm/s
  Papp B→A at 120 min, 2 μM: 14.4 ×10⁻⁶ cm/s
  Papp B→A at 120 min, 20 μM: 22.6 ×10⁻⁶ cm/s
Caco-2 permeability; Caco-2, Efflux ratio, Caco-2, 2 μM, Papp(B-A)/Papp(A-B)
  efflux ratio at 120 min, 2 μM: ~319
Caco-2 permeability; Caco-2, Efflux ratio, Caco-2, 20 μM, Papp(B-A)/Papp(A-B)
  efflux ratio at 120 min, 20 μM: ~78
Caco-2 cell monolayer; Caco-2, 2 μM
  Efflux ratio: 319.81
Caco-2 cell monolayer; Caco-2, 20 μM
  Efflux ratio: 78.24
